Measured values published in ChEMBL document CHEMBL4043297, “Synthesis and Structure-Activity Relationships of the Novel Antimalarials 5-Pyridinyl-4(1 H)-Pyridones” (J Med Chem, 2018).

Experiments:
Plasmodium falciparum = experiment: Antimalarial activity against Plasmodium falciparum 3D7A infected in human RBC after 48 hrs by [3H]-hypoxanthine incorporation assay; assay type: functional
serum albumin = serum albumin (Homo sapiens, UniProt P02768); experiment: Binding affinity to human serum albumin by HPLC method; assay type: ADME; details: read-out: PB (converted)
[1] = Cmax in CD1 mouse at 4.42 mg/kg administered via oral gavage by LC-MS/MS method; assay type: ADME, organism-based; design: dose 4.42 mg/kg, route oral; details: in vivo
Summary of the method: (§1)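 Specific pathogen-free female CD1 (Hsd:ICR) mice, 8 to 10 weeks old. Each compound was given as an intravenous dose and an oral dose at the levels listed. Parameters reported: Vd, clearance, t1/2, Cmax, Tmax, AUC0-t, AUC∞ and %F.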

[2] = Tmax in CD1 mouse at 4.42 mg/kg administered via oral gavage by LC-MS/MS method; assay type: ADME, organism-based; details: in vivo
Summary of the method: (§2)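 Specific pathogen-free female CD1 (Hsd:ICR) mice, 8–10 weeks old, housed in the institutional animal facility. Each compound was given intravenously at a low dose and orally at a higher dose. Vd, clearance, t1/2, Cmax, Tmax, AUC0-t, AUC∞ and %F were derived from plasma exposure after each route.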

[3] = AUC (0 to t) in CD1 mouse at 4.42 mg/kg administered via oral gavage by LC-MS/MS method; assay type: ADME, organism-based; details: in vivo; summary of the method: as §1
[4] = AUC (infinity) in CD1 mouse at 4.42 mg/kg administered via oral gavage by LC-MS/MS method; assay type: ADME, organism-based; design: dose 4.42 mg/kg, time infinity, route oral; details: in vivo; summary of the method: as §1
[5] = Oral bioavailability in CD1 mouse at 4.42 mg/kg administered via gavage by LC-MS/MS method; assay type: ADME, organism-based; details: in vivo; summary of the method: as §2
Plasmodium yoelii = experiment: Schizontocidal activity against Plasmodium yoelii infected in CD1 mouse administered via oral gavage as qd for 4 days starting 1 hr post infection by YOYO-1 dye-based flow cytometric method; assay type: functional
Summary of the method: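 Blood schizontocidal activity was tested in a modified 4-day suppressive test in mice infected with P. yoelii. Four oral doses were given by gavage over four days.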

[6] = Volume of distribution in CD1 mouse at […], iv as bolus dose by LC-MS/MS method; assay type: ADME, organism-based; details: in vivo
[7] = Clearance in CD1 mouse at […], iv as bolus dose by LC-MS/MS method; assay type: ADME, organism-based; details: in vivo
[8] = Half life in CD1 mouse at […], iv as bolus dose by LC-MS/MS method; assay type: ADME, organism-based; details: in vivo
[9] = Cmax in CD1 mouse at 8.3 mg/kg administered via oral gavage by LC-MS/MS method; assay type: ADME, organism-based; design: dose 8.3 mg/kg, route oral; details: in vivo; summary of the method: as §1
[10] = Tmax in CD1 mouse at 8.3 mg/kg administered via oral gavage by LC-MS/MS method; assay type: ADME, organism-based; details: in vivo; summary of the method: as §2
[11] = AUC (0 to t) in CD1 mouse at 8.3 mg/kg administered via oral gavage by LC-MS/MS method; assay type: ADME, organism-based; details: in vivo; summary of the method: as §1
[12] = AUC (infinity) in CD1 mouse at 8.3 mg/kg administered via oral gavage by LC-MS/MS method; assay type: ADME, organism-based; design: dose 8.3 mg/kg, route oral, time infinity; details: in vivo; summary of the method: as §1
[13] = Oral bioavailability in CD1 mouse at 8.3 mg/kg administered via gavage by LC-MS/MS method; assay type: ADME, organism-based; details: in vivo; summary of the method: as §2

Chain of serum albumin (P02768 whole entry): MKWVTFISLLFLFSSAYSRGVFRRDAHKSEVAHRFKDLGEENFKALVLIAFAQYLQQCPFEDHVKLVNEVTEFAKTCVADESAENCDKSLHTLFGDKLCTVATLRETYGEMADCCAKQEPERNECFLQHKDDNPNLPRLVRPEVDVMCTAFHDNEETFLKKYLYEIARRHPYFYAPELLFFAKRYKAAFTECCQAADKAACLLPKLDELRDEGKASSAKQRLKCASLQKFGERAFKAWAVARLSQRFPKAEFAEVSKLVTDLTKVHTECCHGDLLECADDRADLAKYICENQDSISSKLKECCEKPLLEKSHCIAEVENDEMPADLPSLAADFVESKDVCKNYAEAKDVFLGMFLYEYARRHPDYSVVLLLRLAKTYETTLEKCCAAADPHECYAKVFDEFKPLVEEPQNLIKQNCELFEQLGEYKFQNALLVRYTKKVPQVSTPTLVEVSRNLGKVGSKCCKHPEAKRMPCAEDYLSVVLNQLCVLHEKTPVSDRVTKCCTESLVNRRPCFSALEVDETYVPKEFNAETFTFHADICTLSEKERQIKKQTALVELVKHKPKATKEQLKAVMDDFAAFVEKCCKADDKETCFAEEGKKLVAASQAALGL

Cc1[nH]c(CO)c(-c2ccc(Oc3ccc(OC(F)(F)F)cc3)cc2)c(=O)c1Cl
IC50 (Plasmodium falciparum): 5 nM

Cc1[nH]c(C)c(-c2ccc(-c3ccccc3Cl)nc2)c(=O)c1Br
IC50 (Plasmodium falciparum): 44 nM

Cc1[nH]c(C)c(-c2ccc(-c3ccc(F)cc3)nc2)c(=O)c1Cl
IC50 (Plasmodium falciparum): 82 nM

Cc1[nH]c(C)c(-c2ccc(OCc3cccc(C(F)(F)F)c3)nc2)c(=O)c1Cl
IC50 (Plasmodium falciparum): 5 nM

Cc1[nH]c(C)c(-c2ccc(-c3ccc(C(F)(F)F)cc3)nc2)c(=O)c1Cl
IC50 (Plasmodium falciparum): 16 nM
fraction unbound (serum albumin): 0.05
Cmax [1]: 3310 ng/mL
Tmax [2]: 10 h
AUC(0-t) [3]: 101 µg·h/mL
AUC(0-inf) [4]: 106 µg·h/mL
bioavailability [5]: 100%
ED50 (Plasmodium yoelii): 0.25 mg/kg

Cc1[nH]c(C)c(-c2ccc(OCc3ccc(F)cc3)nc2)c(=O)c1Cl
IC50 (Plasmodium falciparum): 33 nM

Cc1[nH]c(C)c(-c2ccc(OCc3cc(C(F)(F)F)cc(C(F)(F)F)c3)nc2)c(=O)c1Br
IC50 (Plasmodium falciparum): 33 nM

Cc1[nH]c(C)c(-c2ccc(OCc3ccccc3C(F)(F)F)nc2)c(=O)c1Cl
IC50 (Plasmodium falciparum): 10 nM

Cc1[nH]c(C)c(-c2ccc(-c3cccc(C(F)(F)F)c3)nc2)c(=O)c1Br
IC50 (Plasmodium falciparum): 7 nM

Cc1[nH]c(C)c(-c2ccc(OCc3ccc(OC(F)(F)F)cc3)nc2)c(=O)c1Br
IC50 (Plasmodium falciparum): 19 nM
fraction unbound (serum albumin): 0.03

Cc1[nH]c(CO)c(-c2ccc(-c3ccc(C(F)(F)F)cc3F)nc2)c(=O)c1Cl
IC50 (Plasmodium falciparum): 5 nM
fraction unbound (serum albumin): 0.06
ED50 (Plasmodium yoelii): 0.2 mg/kg

Cc1[nH]c(C)c(-c2ccc(CCc3cccc(C(F)(F)F)c3)nc2)c(=O)c1Cl
IC50 (Plasmodium falciparum): 7 nM

Cc1[nH]c(C)c(-c2ccc(-c3cccc(Cl)c3)nc2)c(=O)c1Cl
IC50 (Plasmodium falciparum): 116 nM

Cc1[nH]c(C)c(-c2ccc(CCc3ccc(C(F)(F)F)cc3)nc2)c(=O)c1Cl
IC50 (Plasmodium falciparum): 5 nM

Cc1[nH]c(C)c(-c2ccc(C#Cc3ccc(F)cc3F)nc2)c(=O)c1Cl
IC50 (Plasmodium falciparum): 472 nM

Cc1[nH]c(C)c(-c2ccc(OCc3cccc(C(F)(F)F)c3)nc2)c(=O)c1Br
IC50 (Plasmodium falciparum): 4 nM

Cc1[nH]c(C)c(-c2ccc(-c3ccc(F)cc3)nc2)c(=O)c1Br
IC50 (Plasmodium falciparum): 129 nM

Cc1[nH]c(C)c(-c2ccc(OCc3ccc(C(F)(F)F)cc3)nc2)c(=O)c1Br
IC50 (Plasmodium falciparum): 2 nM

Cc1[nH]c(C)c(-c2ccc(-c3ccccc3Cl)nc2)c(=O)c1Cl
IC50 (Plasmodium falciparum): 26 nM

Cc1[nH]c(C)c(-c2ccc(C#Cc3ccc(C(F)(F)F)cc3)nc2)c(=O)c1Br
IC50 (Plasmodium falciparum): 58 nM

Cc1[nH]c(C)c(-c2ccc(OCc3ccc(OC(F)(F)F)cc3)nc2)c(=O)c1Cl
IC50 (Plasmodium falciparum): 14 nM
fraction unbound (serum albumin): 0.03
Vd [6]: 1.26 L/kg
clearance [7]: 2.74 mL/min/kg
half-life [8]: 319 min
Cmax [9]: 300 ng/mL
Tmax [10]: 6 h
AUC(0-t) [11]: 5600 ng·h/mL
AUC(0-inf) [12]: 5600 ng·h/mL
bioavailability [13]: 11%
ED50 (Plasmodium yoelii): 16.3 mg/kg
